Data reported in the EternaBench riboswitch data.

System: MS2 coat protein
Test: apparent Kd, MS2 coat protein; higher = weaker binding; RNA-MaP array; FMN 200 µM where present
In short: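 Designs on Illumina sequencing-chip clusters, transcribed by stalled E. coli RNA polymerase, were exposed to SNAP-549-labelled MS2 coat protein in doubling steps from 0.7 or 1.5 nM up to 3 µM, without and then with constant ligand. The buffer held 100 mM Tris-HCl pH 7.5, 80 mM KCl, 4 mM MgCl2, BSA, DTT, yeast tRNA and Tween-20. Apparent Kd values are medians of filtered per-cluster binding-curve fits to green signal normalised to red-channel RNA signal and control-cluster median Fmax.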

[1] = designed as: OFF switch for flavin mononucleotide, no ligand
[2] = ligand present: flavin mononucleotide, designed as: OFF switch for flavin mononucleotide
[3] = designed as: ON switch for flavin mononucleotide, no ligand
[4] = ligand present: flavin mononucleotide, designed as: ON switch for flavin mononucleotide

| Sequence | apparent Kd [1] [nM] | apparent Kd [2] [nM] | apparent Kd [3] [nM] | apparent Kd [4] [nM] |
| --- | --- | --- | --- | --- |
| UAUAUACAUGAGGAUCACCCAUGUAAGGAUAUGCAUUAUUAUUAUUAUUAUUAUUAUAGCAGAAGGUACAAUAU | 32.1 | 31.3 |  |  |
| CUAAUGUAGACAGGAUAUCCUGGACAUGAGGAUCACCCAUGUGCAUAAAAUGGAGAAGGGUCACGGAGGCCCUGUGGGCAGGGU |  |  | 46.3 | 9.9 |
| AAUGGCGUGAUAACGCUAAUUAAAACAUGAGGAUCACCCAUGUAGGAUAUCCUACCGAAAUGGUAGGAGAAGGACAAGCAAUGA | 33.4 | 27.7 |  |  |
| CACGGUGAUGUAGGAUAUACGCUGGAAUACAGCGUAGAAGGACAUGAGGAUCACCCAUGUAGAGUGUCUCCAAAUAACACCGUG | 43 | 293 |  |  |
| GGUAGAAACAUUAACAUGAGGAUCACCCAUGUCAAAAGAAAUGAGGAUAUCGUAUACAAUGUAUAUGAGAAGGCAUGGUCUGCC |  |  | 9.17 | 6.45 |
| GUAGCAUACAGAGGAUAUCUUAACCGGAAACGGACAUGAGGAUCACCCAUGUGGCGAAAGCCUAGGGAGAAGGCUGAAUGCUAC |  |  | 10.2 | 11.1 |
| GCUGACGAUGUAGGAUAUCUCGACGAUAAGUCGAGAGAAGGACAUGAGGAUCACCCAUGUAUCUCAACGUCAGCGAGGAAACUC | 16.4 | 20.4 |  |  |
| GGAUAGGACAGAGGAUAUACCGAUAGGAUCUACUAUCGAACAAUCCUCACAUGAGGAUCACCCAUGUAGAAGGCUGUCCUAUCG | 23.9 | 274 |  |  |
| UGUCGGAGCAGAGGAUAUUACAUGAGGAUCACCCAUGUAUGAACCAAUAGCUGGAAACAGCUAUGUAAGAAGGCUGCUCCGACA | 5.31 | 9.42 |  |  |
| UUUAAUCGAAACAUGAGGAUCACCCAUGUGUUGUAAUUAACAUAGGAUAUUUGUAUACUUUUGUAAGAGAAGGAUGAUAAUACU |  |  | 22.4 | 15.8 |
| CACUCGUGUCUAGGAUAUGAGUGACAAGCGCGAGAUUUUCUCACCGCUAGCUCAGAAGGAGACAUGAGGAUCACCCAUGUAAGG | 165 | 20.3 |  |  |
| AAAAAACAUGAGGAUCACCCAUGUCUUCGGACAUGAGGAUAUGUACAGACUUCGGUCUGUACAGAAGGCAUGUCAA |  |  | 166 | 23.2 |
| UGAUAGGACAGAGGAUAUACAGAUAGGAUCUACUAUCAAACAAUCCUCACAUGAGGAUCACCCAUGUAGAAGGCUGUCCUAUCU | 106 | 888 |  |  |
| AGUAACAGAGGAUAUACUGUUUUAUGUGUUUGUUAUUUUAAACAUGAGGAUCACCCAUGUAGAAGGCUGAAUGA | 27.1 | 25.3 |  |  |
| AACAAGCAAGGAUAUACAUGAGGAUCACCCAUGUCGUCUAAACGUACAUGCUACUCUUGUAGAAGGUGCAAAAU | 129 | 537 |  |  |
| UUGGGACUAUCAGGAUAUGGUGUAGCCCAGUAAAGGACAUGAGGAUCACCCAUGUACCAUUGGUACCAGAAGGGAUGAUCCUAC |  |  | 18.4 | 14.8 |
| GCUGACGAUGUAGGAUAUCUCGACGAUAAGUCGAGAGAAGGACAUGAGGAUCACCCAUGUACUCCAACGUCAGCGAGGAAACUC | 18.2 | 18.5 |  |  |
| AUAGUGCGCGAGAAGGACGUACCACAUGAGGAUCACCCAUGUGUGGUACGUAGGAUAUUGCACAUGAGGAUCACCCAUGUGGAU |  |  | 19.5 | 34.6 |
| AAUAACAGAGGAUAUACUAUUUUAUGUGUUUGUUGUUUUAAACAUGAGGAUCACCCAUGUAGAAGGCUGAUUAA | 32.7 | 38.8 |  |  |
| ACAGCUGAAGGAUAUACUUGGAAAAAAAAAAAAAAAAAAAAACAUGAGGAUCACCCAUGUAGAAGGUCAGCUGA | 52.9 | 78.5 |  |  |
| UAUCUGUGAGGAUAUCCGGGCCCGGGCGAAAGCCCGGGCCCGGAGAAGGCACAUGAGGAUCACCCAUGUGACCU | 14.8 | 19.1 |  |  |
| AGGAGAAAUGUAGGAUAUGGGCGGGCAUAUGGGCAAAGCGCAUAUGCCCGCCCAGAAGGACAUGAGGAUCACCCAUGUUUCCCU | 13.2 | 11.1 |  |  |
| AAAAAUGGAGGAUAUACAUGAGGAUCACCCAUGUGUGGCUAUACUAUGUGCUCUUCAGGUAGAAGGCCAAAAAA | 42.6 | 201 |  |  |
| UCCACUGCUGAGAAGGGAUCCGUGUGGUUCGAAUCAGGAUAUCGAUACAGUGCAGCAUGAGGACAUGAGGAUCACCCAUGUAUU |  |  | 16 | 13 |
| GUCAGCUCGUGAGGAUAUACAACACUGCUUCGGCAGUGUAUUAAGAUCACAUGAGGAUCACCCAUGUAGAAGGCACGAUCUGAU | 13.6 | 220 |  |  |
| GUCGGAAACGACAAAAGUAGCAUACGAGAAGGCUGAUCCAAGACAUGAGGAUCACCCAUGUAGUUAGAGGAUAUUGGAUGCUAC |  |  | 63.8 | 10.7 |
| GCUUGAGCAGGAUAUACAUGAGGAUCACCCAUGUUGAGCUUGAGGAUCUUCGAGUUCGGUAGAAGGGUUCGAGU | 22.1 | 59.5 |  |  |
| UUCAUGUGAGGAUAUAGUACUUCUUCUAUUAUUAUUGAGUACUAGAAGGCACAUGAGGAUCACCCAUGUAGUAC | 58 | 20.9 |  |  |

| Sequence | apparent Kd [1] [nM] | apparent Kd [2] [nM] | apparent Kd [3] [nM] | apparent Kd [4] [nM] |
| --- | --- | --- | --- | --- |
| UAUAUAUAGUAAGGAUAUGUAUUAAUUUUGUAAACAGAAGGUACUGACAUGAGGAUCACCCAUGUUUUAGUGUGGGCAUGUAGA | 130 | 208 |  |  |
| UGGUACAUGGGAGGAUAUCCUCACAUGAGGAUCACCCAUGUAAAGAAUUAUAAGCCGAAAGGCAUGGAGAAGGCCCAUGUACCU |  |  | 87.6 | 16.2 |
| GAGGAGGUAGGAUAUACGAUAAUAUAGGGUAGAUAUAUAACACAUGAGGAUCACCCAUGUAGAAGGACCAGGAG | 34.4 | 62.4 |  |  |
| CGUUGAUUUAUUGGAUGAUAUGAUGAGGAUAUCAAUAUUUGUUACAUGAGGAUCACCCAUGUUAAUGAGAAGGCAUAAUUAACG |  |  | 8.49 | 7.96 |
| CUAUCGUUGCAGAAGGUUAAAUAAUUUCUCAUCUUGUUUACAUGAGGAUCACCCAUGUAUUUGUUGAAGGAUAUGCAAGUGUUG | 12.5 | 11 |  |  |
| GUACCUUAUGAGAAGGCGAUCAUAAAACAUGAUCGAGGAUAUCAUGUAAACAUGAGGAUCACCCAUGUAUGGGUAUUAUGGUAC |  |  | 68.7 | 17.5 |
| UUGGACGUCGUAGGAUAUGUAGGAUAUUCCUACAUGAGGAUCACCCAUGUUGACAUGGAAGAAGGACCGAAGGACGAUGUCCAU |  |  | 148 | 691 |
| UGGUACAUCGGAGGAUAUCAUGUAAAUACAUGAGGAUCACCCAUGUCGAUGGAGACAUCGGAGAUUGAGAAGGCCGAUGUACCG |  |  | 166 | 8.66 |
| AGAUACAACCAGAAGGACAUGAGGAUCACCCAUGUAGGAUAUGGGUUACACGUGCCUGGGAAGUGUAACGACGCUACGAAGAGU |  |  | 31.4 | 8.3 |
| AAUGUUUGAUUCCACUUAUACAUGAGGAUCACCCAUGUUAUCGAGGAUAUGCAUUAGAGUGUUUAGCAGAAGGCGAUGUAAUUU | 6.74 | 17.5 |  |  |
| UUACCUCAUGAGAAGGACAUGAGGAUCACCCAUGUAGGAUAUCGUGGGAGACAGGUAUUGAAUCUUCGGAUUCAAUACCAGUCU |  |  | 396 | 27.6 |
| GGGUUCAUCGGAGGAUAUCAUGUAAAUACAUGAGGAUCACCCAUGUCGAUGGAGACAUCGGAGAUUGAGAAGGCCGAUGUACCG |  |  | 186 | 9.18 |
| AAGAAGUGAGGAUAUGGCCGGGUCCCUGGGUUUGGACCCGGCCAGAAGGCACAUGAGGAUCACCCAUGUAAGAA | 24 | 46.3 |  |  |
| ACAUGAGGAUCACCCAUGUACAUGGGUUUAAUUGUGUGUUACGAGGAUAUGUAUUUGAAUUUACAACAGAAGGUGUAUUACUGU | 811 | 610 |  |  |
| ACUAAUAAGUGAGGAUAUACAUAAUUCAUAUCAGUAGAAGGCACAAUCCUCUUUACAUGAGGAUCACCCAUGUUAUAUAUAUAA | 73.8 | 194 |  |  |
| GGCGGUCGGGAGGAUAUUCGGGCUGUUUGGCUUGGAGAAGGCUCGACAUGAGGAUCACCCAUGUAAGUGUUCUU | 376 | 406 |  |  |
| AUAAAUGAUGAGGAUAUCACUAGCGAUAGCUAGUGAGAAGGCAUCACAUGAGGAUCACCCAUGUGCUCCAAUAA | 115 | 486 |  |  |
| UUGAGGUGCAAGAAGGAUCACAUGAGGAUCACCCAUGUGAUAUAAAGUCUCGAGAUUUUAUAUCGAUAGGAUAUUGCACCGAAC |  |  | 19.9 | 13.8 |
| GCACUGGAUGUAGGAUAUCAGGACGAUAAGUCCUGAGAAGGACAUGAGGAUCACCCAUGUCUCAAAACCAGUGCAUAUAAUAUA | 13.2 | 19.1 |  |  |
| UUGGACGUCGGAGGAUAUGUAGGAUAUUCCUACAUGAGGAUCACCCAUGUUGACAUGGAAGAAGGACAGAAGGACGAUGUCCAU |  |  | 352 | 4.83 |
| GCUAAGAAAGGAUAUACACCGGUGAGCCGCUGAUUUCAGCAACAUGAGGAUCACCCAUGUAGAAGGUUUAUGGG | 367 | 110 |  |  |
| ACGUUUAAUACAGGAUAUGUUAAUAUACAAUAGAUUGGAUAUUACUUAAUUACAGAAGGGUAGAACAUGAGGAUCACCCAUGUA |  |  | 329 | 239 |
| UGUGUGAGACAGGAUAUGCCGGAUGAAUUGCUGGUAGAAGGGUCUACAUGAGGAUCACCCAUGUGGCCGGUUGG | 16.8 | 24.8 |  |  |
| GUGACGGAUGUAGGAUAUGCUGACCAAUGGUCAGCAGAAGGACAUGAGGAUCACCCAUGUCAUCCUUAUAAUAAAUACCGUCAC |  | 18.3 |  |  |
| AUGCGGUCAGGAUAUGCAUGGCGGGACUUGCGUCGUGGCGUGGAGAAGGGACAUGAGGAUCACCCAUGUGGCGA | 77.3 | 82.6 |  |  |
| CGAUGACAUAGUCAUCCGUAACGGACAUGAGGAUCACCCAUGUAGGAUAUGCUACUCAACGAGUAGCAGAAGGACAUGAGUCUU | 38.3 | 347 |  |  |
| ACGCUUUGGGAGAAGGUACUUUAAAAUUUUUCCACAUGAGGAUCACCCAUGUAAGGAUAUCCCAUCGUUAAAUAUUCUACAGCA | 8.98 | 7.26 |  |  |
